Laboratory results: ChEMBL document CHEMBL1125204, “Synthesis and biological activity of sinefungin analogues” (J Med Chem, 1991)

Tests used:
Leishmania donovani [1] = test: (§1) Apparent kinetic activity measured for protein carboxyl methyltransferase in Leishmania donovani promastigotes; format: organism-based
In short: (§2)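 Cell-free extracts of L. donovani promastigotes (strain LRC L-52) assayed for S-adenosylmethionine:protein-carboxyl methyltransferase activity, with α-globulin as the methyl-accepting substrate. Kinetic constants came from Lineweaver–Burk plots and were expressed as a Ki/Km ratio. Protein was measured by the Bradford dye-binding method against a bovine serum albumin standard.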

Leishmania donovani [2] = test: Thymidine uptake and incorporation in Leishmania donovani promastigotes measured in the TCA insoluble material at a concentration 11.6 uM in the presence of sinefungin (0.026 uM).; format: functional
In short: (§3)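 Promastigotes at 5×10^8 cells/mL in DMEM/RPMI/FCS medium at 26 °C, equilibrated 3–4 h, then exposed 4 h to compound alone or with 0.026 μM sinefungin. Labelled 1 h with 2.5 μCi/mL [methyl-3H]thymidine and washed in cold PBS. Uptake taken from cold TCA-soluble fraction, incorporation from TCA-insoluble fraction. Protein measured by Lowry method.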

Leishmania donovani [3] = test: Thymidine uptake and incorporation in Leishmania donovani promastigotes measured in the TCA insoluble material at a concentration 23.3 uM.; format: functional; in short: as §3
Leishmania donovani [4] = test: Cell growth of Leishmania donovani promastigotes measured at 24 hr of 0.26 uM sinefungin treatment before compound (260 uM) addition.; format: functional
In short: (§4)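 L. donovani LRC L-52 promastigotes, 0.5×10^6 in 500 μL, grown at 26 °C in 45% DMEM/45% RPMI 1640 (25 mM HEPES pH 7.4) with 10% heat-inactivated FCS. Compounds in water added with 0.26 μM sinefungin. Duplicate wells beside untreated cultures; hemacytometer counts; growth inhibition expressed as % of untreated.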

Leishmania donovani [5] = test: Cell growth of Leishmania donovani promastigotes measured at 48 hr of 0.26 uM sinefungin treatment before compound (260 uM) addition.; format: functional; in short: as §4
Leishmania donovani [6] = test: Thymidine uptake and incorporation in Leishmania donovani promastigotes measured in the TCA insoluble material at a concentration 11.6 uM.; format: functional; in short: as §3
Leishmania donovani [7] = test: Cell growth of Leishmania donovani promastigotes measured at 0h of 0.26 uM sinefungin treatment before compound (260 uM) addition.; format: functional; in short: as §4
Leishmania donovani [8] = test: Thymidine uptake and incorporation in Leishmania donovani promastigotes measured in the TCA soluble material at a concentration 23.3 uM in the presence of sinefungin (0.026 uM).; format: functional; in short: as §3
Leishmania donovani [9] = test: Thymidine uptake and incorporation in Leishmania donovani promastigotes measured in the TCA insoluble material at a concentration 23.3 uM in the presence of sinefungin (0.026 uM).; format: functional; in short: as §3
[10] = It is the ratio of Ki value to that of Km.; format: ADME
In short: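 Ki/Km ratio for protein-carboxyl methyltransferase in cell-free promastigote extracts, α-globulin as substrate. Ki and Km read from Lineweaver–Burk plots.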

Leishmania donovani [11] = test: Cell growth of Leishmania donovani promastigotes measured at 16h of 0.26 uM sinefungin treatment before compound (260 uM) addition.; format: functional; in short: as §4
Leishmania donovani [12] = test: Thymidine uptake and incorporation in Leishmania donovani promastigotes measured in the TCA soluble material at a concentration 23.3 uM.; format: functional; in short: as §3
Leishmania donovani [13] = test: Thymidine uptake and incorporation in Leishmania donovani promastigotes measured in the TCA soluble material at a concentration 11.6 uM.; format: functional; in short: as §3
Leishmania donovani [14] = test: Thymidine uptake and incorporation in Leishmania donovani promastigotes measured in the TCA soluble material at a concentration 130 uM in the presence of sinefungin (0.026 uM).; format: functional; in short: as §3
Leishmania donovani [15] = test: Thymidine uptake and incorporation in Leishmania donovani promastigotes measured in the TCA insoluble material at a concentration 130 uM in the presence of sinefungin (0.026 uM).; format: functional; in short: as §3
Leishmania donovani [16] = test: Cell growth of Leishmania donovani promastigotes measured at 0h of 0.26 uM sinefungin treatment before compound (130 uM) addition.; format: functional; in short: as §4
Leishmania donovani [17] = test: Cell growth of Leishmania donovani promastigotes measured at 24 hr of 0.26 uM sinefungin treatment before compound (130 uM) addition.; format: functional; in short: as §4
Leishmania donovani [18] = test: Cell growth of Leishmania donovani promastigotes measured at 48 hr of 0.26 uM sinefungin treatment before compound (130 uM) addition.; format: functional; in short: as §4
Leishmania donovani [19] = test: Thymidine uptake and incorporation in Leishmania donovani promastigotes measured in the TCA soluble material.; format: functional; in short: as §3
Leishmania donovani [20] = test: Thymidine uptake and incorporation in Leishmania donovani promastigotes measured in the TCA insoluble material in the presence of sinefungin (0.026 uM).; format: functional; in short: as §3
Leishmania donovani [21] = test: Thymidine uptake and incorporation in Leishmania donovani promastigotes measured in the TCA soluble material in the presence of sinefungin (0.026 uM).; format: functional; in short: as §3
Leishmania donovani [22] = test: Cell growth of Leishmania donovani promastigotes measured at 0h of 0.26 uM sinefungin treatment before compound addition.; format: functional; in short: as §4
Leishmania donovani [23] = test: Thymidine uptake and incorporation in Leishmania donovani promastigotes measured in the TCA insoluble material.; format: functional; in short: as §3
Leishmania donovani [24] = test: Cell growth of Leishmania donovani promastigotes measured at 24 hr of 0.26 uM sinefungin treatment before compound (148 uM) addition.; format: functional; in short: as §4
Leishmania donovani [25] = test: Cell growth of Leishmania donovani promastigotes measured at 0h of 0.26 uM sinefungin treatment before compound (148 uM) addition.; format: functional; in short: as §4
Leishmania donovani [26] = test: Thymidine uptake and incorporation in Leishmania donovani promastigotes measured in the TCA insoluble material at a concentration 1.25 uM in the presence of sinefungin (0.026 uM).; format: functional; in short: as §3
Leishmania donovani [27] = test: Thymidine uptake and incorporation in Leishmania donovani promastigotes measured in the TCA soluble material at a concentration 1.25 uM.; format: functional; in short: as §3
Leishmania donovani [28] = test: Thymidine uptake and incorporation in Leishmania donovani promastigotes measured in the TCA soluble material at a concentration 1.25 uM in the presence of sinefungin (0.026 uM).; format: functional; in short: as §3
Leishmania donovani [29] = test: Thymidine uptake and incorporation in Leishmania donovani promastigotes measured in the TCA insoluble material at a concentration 1.25 uM.; format: functional; in short: as §3
Leishmania donovani [30] = test: Thymidine uptake and incorporation in Leishmania donovani promastigotes measured in the TCA insoluble material at a concentration 2.1 uM.; format: functional; in short: as §3
Leishmania donovani [31] = test: Thymidine uptake and incorporation in Leishmania donovani promastigotes measured in the TCA soluble material at a concentration 2.1 uM in the presence of sinefungin (0.026 uM).; format: functional; in short: as §3
Leishmania donovani [32] = test: Thymidine uptake and incorporation in Leishmania donovani promastigotes measured in the TCA insoluble material at a concentration 2.1 uM in the presence of sinefungin (0.026 uM).; format: functional; in short: as §3
Leishmania donovani [33] = test: Thymidine uptake and incorporation in Leishmania donovani promastigotes measured in the TCA soluble material at a concentration 2.1 uM.; format: functional; in short: as §3
Leishmania donovani [34] = test: Cell growth of Leishmania donovani promastigotes measured at 48 hr of 0.26 uM sinefungin treatment before compound (156 uM) addition.; format: functional; in short: as §4
Leishmania donovani [35] = test: Cell growth of Leishmania donovani promastigotes measured at 0h of 0.26 uM sinefungin treatment before compound (156 uM) addition.; format: functional; in short: as §4
Leishmania donovani [36] = test: Cell growth of Leishmania donovani promastigotes measured at 24 hr of 0.26 uM sinefungin treatment before compound (156 uM) addition.; format: functional; in short: as §4
Leishmania donovani [37] = test: as §1; format: ADME, organism-based; settings: in vitro; in short: as §2

Nc1ncnc2c1ncn2[C@@H]1O[C@H](CC(N)CCCC(O)CO)[C@@H](O)[C@H]1O (stereo partly specified)
Ki (Leishmania donovani [1]): 446 µM
Thymidine uptake (Leishmania donovani [2]): 3391425 c.p.m. (mg of protein)-1
Thymidine uptake (Leishmania donovani [3]): 4079585 c.p.m. (mg of protein)-1
Cell growth (Leishmania donovani [4]): 59%
Cell growth (Leishmania donovani [5]): 41%
Thymidine uptake (Leishmania donovani [6]): 3148603 c.p.m. (mg of protein)-1
Cell growth (Leishmania donovani [7]): 100%
Thymidine uptake (Leishmania donovani [8]): 1230950 c.p.m. (mg of protein)-1
Thymidine uptake (Leishmania donovani [9]): 3097327 c.p.m. (mg of protein)-1
Ratio [10]: 8.3
Cell growth (Leishmania donovani [11]): 92%
Thymidine uptake (Leishmania donovani [12]): 1020493 c.p.m. (mg of protein)-1
Thymidine uptake (Leishmania donovani [13]): 823954 c.p.m. (mg of protein)-1

C=CCCCC(N)C[C@H]1OC(n2cnc3c(N)ncnc32)[C@H](O)[C@@H]1O (stereo partly specified)
Ki (Leishmania donovani [1]): 877 µM
Thymidine uptake (Leishmania donovani [14]): 1703083 c.p.m. (mg of protein)-1
Thymidine uptake (Leishmania donovani [15]): 2880449 c.p.m. (mg of protein)-1
Ratio [10]: 15.9
Cell growth (Leishmania donovani [16]): 97%
Cell growth (Leishmania donovani [17]): 65%
Cell growth (Leishmania donovani [18]): 41%

Nc1ncnc2c1ncn2C1O[C@H](C[C@@H](N)CC[C@@H](N)C(=O)O)[C@@H](O)[C@H]1O (stereo partly specified)
Thymidine uptake (Leishmania donovani [19]): 1741329 c.p.m. (mg of protein)-1
Thymidine uptake (Leishmania donovani [20]): 2197110 c.p.m. (mg of protein)-1
Thymidine uptake (Leishmania donovani [21]): 1583862 c.p.m. (mg of protein)-1
Cell growth (Leishmania donovani [22]): 15%
Thymidine uptake (Leishmania donovani [23]): 956745 c.p.m. (mg of protein)-1

NCCC(CN)C[C@H]1OC(n2cnc3c(N)ncnc32)[C@H](O)[C@@H]1O (stereo partly specified)
Ki (Leishmania donovani [1]): 1120 µM
Cell growth (Leishmania donovani [24]): 80%
Cell growth (Leishmania donovani [25]): 93%
Ratio [10]: 23.3

Nc1ncnc2c1ncn2[C@@H]1O[C@H](CC(N)CCCC(=O)O)[C@@H](O)[C@H]1O (stereo in doubt; 3a)
Ki (Leishmania donovani [1]): 165 µM
Thymidine uptake (Leishmania donovani [26]): 1459000 c.p.m. (mg of protein)-1
Thymidine uptake (Leishmania donovani [27]): 1499100 c.p.m. (mg of protein)-1
Thymidine uptake (Leishmania donovani [28]): 1556483 c.p.m. (mg of protein)-1
Thymidine uptake (Leishmania donovani [29]): 1772064 c.p.m. (mg of protein)-1
Ratio [10]: 3

Nc1ncnc2c1ncn2[C@@H]1O[C@H](CC(N)CCCC(=O)O)[C@@H](O)[C@H]1O (stereo in doubt; 3b)
Ki (Leishmania donovani [1]): 380 µM
Thymidine uptake (Leishmania donovani [30]): 3284127 c.p.m. (mg of protein)-1
Thymidine uptake (Leishmania donovani [31]): 1973260 c.p.m. (mg of protein)-1
Ratio [10]: 6.9
Thymidine uptake (Leishmania donovani [32]): 1861835 c.p.m. (mg of protein)-1
Thymidine uptake (Leishmania donovani [33]): 1161185 c.p.m. (mg of protein)-1

Nc1ncnc2c1ncn2[C@@H]1O[C@H](CC2CCNC2)[C@@H](O)[C@H]1O (stereo in doubt; 6a)
Ki (Leishmania donovani [1]): 103 µM
Cell growth (Leishmania donovani [34]): 37%
Cell growth (Leishmania donovani [35]): 83%
Cell growth (Leishmania donovani [36]): 74%
Ratio [10]: 2.1

Nc1ncnc2c1ncn2[C@@H]1O[C@H](CC2CCNC2)[C@@H](O)[C@H]1O (stereo in doubt; 6b)
Ki (Leishmania donovani [1]): 140 µM
Ratio [10]: 2.9

C[S+](CC[C@H](N)C(=O)[O-])C[C@H]1O[C@@H](n2cnc3c(N)ncnc32)[C@H](O)[C@@H]1O (stereo partly specified) [ADEMETIONINE]
Km (Leishmania donovani [37]): 55 µM

Nc1ncnc2c1ncn2[C@@H]1O[C@H](CSCC[C@H](N)C(=O)O)[C@@H](O)[C@H]1O [S-ADENOSYLHOMOCYSTEINE]
Ki (Leishmania donovani [1]): 7.2 µM
Ratio [10]: 0.13
